# Assay outcomes from PubChem BioAssay.
# Shown is part of a subset that was picked to be rich in hits.
# PKD1 inh – PKD1 (human) kinase inhibition; Q15139; PKD1 kinase fluorescence polarization assay; inhibition, % (test concentration not listed); 200,000 compounds, 0.056% hits; AID 797
# Target sequence (Q15139 whole entry, looked up): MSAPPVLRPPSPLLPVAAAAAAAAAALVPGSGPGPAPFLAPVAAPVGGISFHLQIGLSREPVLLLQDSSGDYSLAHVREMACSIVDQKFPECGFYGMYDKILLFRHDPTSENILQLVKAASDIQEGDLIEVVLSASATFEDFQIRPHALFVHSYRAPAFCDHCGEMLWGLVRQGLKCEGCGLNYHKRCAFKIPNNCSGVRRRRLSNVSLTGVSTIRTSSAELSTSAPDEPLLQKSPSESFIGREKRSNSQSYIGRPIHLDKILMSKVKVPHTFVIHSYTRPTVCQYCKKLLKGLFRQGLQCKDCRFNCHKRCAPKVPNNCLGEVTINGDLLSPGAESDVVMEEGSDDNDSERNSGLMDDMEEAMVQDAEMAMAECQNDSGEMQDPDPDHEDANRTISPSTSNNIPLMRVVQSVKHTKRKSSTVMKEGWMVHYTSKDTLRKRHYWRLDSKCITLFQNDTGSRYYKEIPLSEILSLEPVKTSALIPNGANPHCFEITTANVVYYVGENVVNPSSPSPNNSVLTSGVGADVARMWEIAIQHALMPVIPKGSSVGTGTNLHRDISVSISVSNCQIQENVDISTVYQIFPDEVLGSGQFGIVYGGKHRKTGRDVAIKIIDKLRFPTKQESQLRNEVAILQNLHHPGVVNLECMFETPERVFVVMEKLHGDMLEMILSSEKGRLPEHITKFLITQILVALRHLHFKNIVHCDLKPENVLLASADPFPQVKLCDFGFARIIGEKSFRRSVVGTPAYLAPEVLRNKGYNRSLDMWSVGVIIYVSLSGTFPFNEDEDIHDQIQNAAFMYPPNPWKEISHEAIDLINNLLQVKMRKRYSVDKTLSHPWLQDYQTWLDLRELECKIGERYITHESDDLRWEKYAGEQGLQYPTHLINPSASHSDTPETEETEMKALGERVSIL
# Avidin bead fluor – avidin bead compound fluorescence profile. Avidin beads, compound fluorescence 488/530 nm, flow cytometry; hits give high values. fluorescence (KMESF) at 10 µM. 220,000 compounds, 0.38% hits; in the data active = fluorescence above about 47
# GSH fluor – GSH bead compound fluorescence profile | AID 1776 | GSH beads flow cytometry, compound fluorescence 488/530 nm; hits give high values | fluorescence (KMESF) at 10 µM | 190,000 compounds, 0.25% hits; in the data active = fluorescence above about 89;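 note: glutathione beads carrying GST-tagged Bcl family fusion proteins plus one bare bead set; values are compound well signal with DMSO vehicle wells as background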
# Lmaj promast – inhibitors of Leishmania major promastigote growth | Leishmania major promastigotes, resazurin fluorescence viability | inhibition, % at 10 µM | 200,000 compounds, 9% hits;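 note: promastigotes grown with compound for 44 hours at 28 °C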
# ABCG2 inh – inhibitors of human ABCG2 transporter, ABCB1 counter-screen | Q9UNQ0 | inhibition, % at 6.6 µM | IgMXP3 cells, JC-1 efflux, flow cytometry | 190,000 compounds, 0.1% hits | AID 1325;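 active = inhibition above 80%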;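 note: 0% = DMSO and 100% = nicardipine control wells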
#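 Test system: IgMXP3 cells (ABCG2) mixed with DDAO far-red-labelled CCRF-Adr cells (ABCB1). Reagent: JC-1 transporter substrate. Compound dosing: single test compound dose, 6.6 µM final. Times: 10 min compound exposure, 25 °C. Detection: flow cytometry of retained JC-1 fluorescence. Read-out basis: efflux inhibition in percent versus controls. Controls: nicardipine and DMSO wells.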
# ABCB1 block – inhibitors of human ABCB1 transporter, ABCG2 counter-screen; 190,000 compounds, 0.067% hits; CCRF-Adr cells, JC-1 efflux, flow cytometry; P08183; inhibition, % at 6.6 µM; AID 1326; in the data active = inhibition above about 40%;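 note: 0% = vehicle and 100% = reference inhibitor; higher value means more JC-1 retained so stronger ABCB1 efflux block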
# Numbers without * were called inactive; nt = not tested or not shown; ! = not confirmed by another sample. Cut-off read from the data, not from the text of the source, unless noted: active = inhibition above about 50%; inactive = the rest.
SMILES,PKD1 inh,Avidin bead fluor,GSH fluor,Lmaj promast,ABCG2 inh,ABCB1 block
O=S(=O)(/C=C/c1ccccc1)N1CCN(Cc2ccc3c(c2)OCO3)CC1,-6,9,16,85*,2,0
O=C(Cc1ccc(F)cc1)Nc1ccc(S(=O)(=O)N2CCCCC2)cc1,-1,10,27,2,6,1
Cc1nc([N+](=O)[O-])cn1CC(O)c1ccc(-c2ccccc2)cc1 (centres undefined),nt,6,nt,nt,nt,nt
COc1ccc(CCn2cc(C#N)c(=O)[nH]c2=O)cc1OC,-8,8,14,-3,11,3
CCC1=Nc2cc(C(=O)NCc3ccco3)ccc2Sc2ccc(C)cc21,-3,9,4,67*,9,6
CS(=O)(=O)N1CCN(c2cnn(-c3ccccc3)c(=O)c2Cl)CC1,-4,90*,62,-6,0,0
O=c1[nH]cc(C(F)(F)F)cc1NS(=O)(=O)c1ccccc1[N+](=O)[O-],-1,22,15,-3,6,1
CC(C)CN(C(=O)CSc1nnnn1-c1ccccc1)c1c(N)n(CC(C)C)c(=O)[nH]c1=O,0,9,16,-8,-1,0
CCN(CC)c1ccc(NC(=O)COc2ccc(C#N)cc2)cc1S(=O)(=O)Nc1ccc(OC)cc1,7,5,9,40,6,1
Cn1cc(CN2CCCC(C(=O)c3cccs3)C2)c(-c2cccc(Cl)c2)n1 (centres undefined),3,11,14,63*,7,3
CC1(C)CC(=O)c2cc(C(=O)N3CCCC(C)(C)C3)c(=O)n(-c3ccccc3)c2C1,7,8,6,83*,1,0
Cn1c(CN2CCN(C(=O)c3ccccc3)CC2)nc2cc([N+](=O)[O-])ccc21,4,8,12,51*,10,1
CN(C)c1oc(-c2ccccc2Cl)nc1P(=O)(c1ccccc1)c1ccccc1,-9,11,43,96*,5,1
COc1ccccc1CNC(=O)/C=C/c1ccc(S(=O)(=O)NCc2ccco2)cc1,1,3,12,10,2,1
N#CC1=C(N)Nc2ncnn2C1c1ccc([N+](=O)[O-])cc1 (centres undefined),nt,7,nt,nt,nt,nt
Cc1cc(Oc2ccc(=O)n(C)n2)nc(SCCOc2ccccc2)n1,nt,14,nt,nt,nt,nt
NC(=S)N1CCCc2ccccc21,nt,3,nt,nt,nt,nt
O=S(=O)(c1ccc(OCC(O)CN2CCCCC2)cc1)N1CCOCC1 (centres undefined),-7,15,28,15,-2,0
Cc1ccc(NC(=O)C(=Cc2ccc(C(=O)O)cc2)C(=O)Nc2ccc(C)cc2C)c(C)c1,nt,5,nt,nt,nt,nt
COc1ccc(-c2cn(-c3ccccc3)c3[n+]2CCS3)cc1,-4,13,13,85*!,11,0
COc1ccc2nc(SCC(=O)Nc3ccccc3C)[nH]c2c1,-8,64*,19,6,6,1
CCCN(CCC)CCNC(=O)C1CCN(Cc2nc(-c3ccc(Cl)cc3)oc2C)CC1,14,10,60,98*,2,1
COc1ccc(/C=N/n2cncn2)cc1Cn1nc(C)c([N+](=O)[O-])c1C,nt,7,nt,nt,nt,nt
CCN1CCN(Cc2cc(=O)oc3ccc(Cl)cc23)CC1,-1,10,26,0,0,0
Cc1cccc(NC(=S)N2CCN(c3cc(C)ccc3C)CC2)c1,5,10,6,80*,4,0
SMILES,PKD1 inh,Avidin bead fluor,GSH fluor,Lmaj promast,ABCG2 inh,ABCB1 block
COc1ccc(Nc2nc(Nc3ccc(OC)cc3OC)nc(N3CCN(C)CC3)n2)c(OC)c1,2,11,25,77*,6,3
O=C(Nc1nnc(-c2cccs2)s1)c1cccc(F)c1,-1,16,15,0,-1,-3
Nc1nc(C(F)(F)F)c(Br)c(=O)n1N,4,7,14,-7,1,0
CS(=O)(=O)N(CC(=O)Nc1ccc(S(=O)(=O)N2CCCC2)cc1)c1ccccc1,-3,11,23,7,0,0
COc1ccc(S(=O)(=O)N(Cc2ccccc2)c2ccccc2C(=O)Nc2ccccc2C(=O)NCc2ccco2)cc1,-8,4,4,66*,0,1
COc1ccc(C(=O)N/N=C(\c2ccccc2)c2ccccn2)cc1,-10,9,3,100*,42,2
N=C(CC1CC(=O)NC(=O)C1)C1=C(O)CCCC1=O,4,15,21,-3,2,1
N=c1c2c(-c3ccccc3)c(-c3ccccc3)n(Cc3ccco3)c2ncn1CCO,-3,5,18,100*,0,0
Cc1cc(-c2ccccc2)nc(Cl)c1C#N,13,13,11,70*,11,0
Cc1cccc(C)c1OCCCN1CCCC1,-3,6,16,-3,7,1
CCOC(=O)c1cnc(-n2nc(C)cc2C)nc1NCCc1ccccc1,-3,7,26,99*,12,3
CN(c1cccc(NC(=O)CN(c2ccc(C34CC5CC(CC(C5)C3)C4)cc2)S(C)(=O)=O)c1)S(C)(=O)=O,-9,7,24,90*,1,1
COC(=O)C1CCN(CC(=O)Nc2ccccc2Sc2ccccc2)CC1,3,10,22,52*,0,0
c1ccc2c(c1)ncn2CCn1cnc2ccccc21,-9,3,16,-6,0,0
CCOC(=O)Cc1csc(NS(=O)(=O)c2ccc(OC)cc2)n1,-6,9,24,-8,0,0
Cc1nnc(SCC2=C(C(=O)O)N3C(=O)C(NC(=O)C(C)n4nc(C(F)(F)F)cc4C)C3SC2)s1 (centres undefined),5,11,16,-4,-1,0
O=C(NCc1ccc2c(c1)OCO2)c1ccc(CSCc2ccc(Cl)cc2)o1,-4,12,4,51*,6,0
Cc1ccc(S(=O)(=O)NCC23C=CC(O2)C2C(=O)N(c4ccccc4)C(=O)C23)cc1 (centres undefined),-5,4,30,3,1,0
COc1ccc(/C=C/C(O)=C2/C(=O)NC3(C)CC2c2ccccc2O3)c(OC)c1OC (centres undefined),-3,14,15,47,7,0
COc1ccc(OC)c(NC(=O)C2CCC(CNc3c(N4CCOCC4)c(=O)c3=O)CC2)c1 (centres undefined),nt,6,nt,nt,nt,nt
